CTSL1 counter: cathepsin L1 inhibition, PFM18AAP counter-screen | inhibition, % at 5.96 µM | 0.49% of 300,000 active | recombinant F. hepatica cathepsin L1, Z-Leu-Arg-MCA fluorescence | AID 1906;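 active = inhibition above the mean of all tested compounds plus 3 SD, set per screening campaign, cut at about 17% in these data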
IMP-1 inh: inhibitors of Pseudomonas aeruginosa IMP-1 metallo-beta-lactamase; purified IMP-1, nitrocefin hydrolysis, epi-absorbance fluorescence; inhibition, % at 5.6 µM; 0.45% of 290,000 active; AID 1556;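 active = inhibition above the mean plus 3 SD of all compounds in the same screening run, cut at about 4.5% in these data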
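System: purified IMP-1; amount: IMP-1 0.2 nM before substrate addition; compound: single dose, 5.6 µM; times: 25 °C, 15 min preincubation, 25 min reaction; signal: Epi-absorbance via hydrolysed-nitrocefin quenching of white-plate fluorescence, 480/530 nm, EDTA stop; benchmarks: DMSO with and without IMP-1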
M18AAP inhibitor: blocks P. falciparum M18 aspartyl aminopeptidase | recombinant PfM18AAP, H-Glu-NHMec fluorogenic cleavage | inhibition, % at 7.35 µM | 1.2% of 290,000 active | AID 1822;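 active = inhibition above the campaign mean inhibition over all tested compounds plus 3 SD, cut at about 28% in these data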
VIM-2 inh: blocks Pseudomonas aeruginosa VIM-2 metallo-beta-lactamase | purified VIM-2, nitrocefin hydrolysis, epi-absorbance fluorescence | inhibition, % at 5.6 µM | 0.89% of 290,000 active | AID 1527;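 active = inhibition above the mean of all tested compounds plus 3 SD, cutoff set per screening run, cut at about 7.5% in these data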;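 also: red hydrolysis product quenches plate fluorescence so inhibitors raise well fluorescence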
Numbers stand for hits; - = inactive; . = no result shown. Only some compounds are listed: those with a hit (about 2.7% of all), similar ones and a draw of the others.

SMILES	CTSL1 counter	IMP-1 inh	M18AAP inhibitor	VIM-2 inh
COc1ccccc1NC(=O)c1ccc(S(=O)(=O)NCc2ccco2)cc1	-	-	-	-
Cc1c(C(=O)N2c3ccccc3Sc3ccccc32)cccc1[N+](=O)[O-]	-	-	-	-
Cc1nnc(SCC(=O)N(C)c2ccccc2)n1Cc1ccccc1	-	-	-	-
O=C(NCCc1cccs1)C12CN(Cc3ccccc3)CC1C(c1cccc([N+](=O)[O-])c1)=NO2 (stereo not given)	-	-	-	-
COC(=O)c1ccc(OCC(O)CN2CCN(C(=O)c3ccco3)CC2)c(OC)c1 (stereo not given)	-	-	-	-
CC(NC(=O)CSc1nnc(-c2cccnc2)n1N)c1ccccc1 (stereo not given)	-	-	-	-
COc1ccc(-c2csc(Nc3ncccc3C)n2)cc1OC	-	-	-	-
O=C(O)c1ccc(NC2=C(n3nnc4ccccc43)C(=O)c3ccccc3C2=O)cc1	34	-	-	-
COc1ccccc1N1CCc2c(C)nc3c(OC)cccc3c21	-	-	-	12
C#CCOCCOCCOCCNc1nc(N2CCN(C(=O)[C@H]([C@@H](C)CC)n3cc([C@@H](N)CC(C)C)nn3)CC2)nc(N2CCN(C(=O)[C@H](CCCCN)n3cc([C@@H](N)C(C)CC)nn3)CC2)n1 (stereo not given in full)	31	-	-	-
Cc1nnc(N/N=C/c2ccccc2O)n1N	20	-	-	-
CCOc1ccc(NC(=O)CN(C)C(=O)c2c(-c3ccccc3Cl)noc2C)cc1OCC	-	.	.	.
Cc1cccc(NNC(=S)Nc2c(C)cccc2C)c1	-	-	30	-
Cc1c(NC(=O)COC(=O)c2cc3c4ccccc4n(C)c3s2)c(=O)n(-c2ccccc2)n1C	-	4.8	-	-
CCCc1cc(=O)oc2cc(OCc3ccc(C(=O)O)cc3)ccc12	-	-	-	-
Cc1ccc(Nc2cc(C)nc3ncnn23)cc1	-	-	-	-
FC(F)(F)c1ccccc1-n1c(-c2ccco2)n[nH]c1=S	-	-	-	9.9
CC(NC(=O)C(=O)NCCCn1ccnc1)c1ccccc1 (stereo not given)	-	-	-	-
COc1ccc(Cl)cc1NC(=O)C1Cc2ccccc2CN1S(C)(=O)=O (stereo not given)	-	-	28	-
Cn1ccnc1Sc1nc2ccccc2nc1NS(=O)(=O)c1ccccc1	-	-	29	-
c1ccc2c(c1)CCN(c1nc3cc4c(cc3s1)OCCO4)C2	-	-	-	-
O=C(Cc1ccccc1)Nc1ccccc1C(=O)N1CCCCCC1	-	-	-	-
O=C(O)C(CCCCN1C(=O)c2ccccc2C1=O)N1C(=O)c2ccccc2C1=O (stereo not given)	-	18.0	-	-
Cc1ccccc1N1C(=O)c2ccccc2N2C(=O)c3ccccc3C12 (stereo not given)	-	-	-	-
O=C(NCC1CCN(C(=O)c2c(F)c(F)c(F)c(F)c2F)CC1)c1c(F)c(F)c(F)c(F)c1F	.	-	-	-
SMILES	CTSL1 counter	IMP-1 inh	M18AAP inhibitor	VIM-2 inh
CSCC[C@H](NC(=O)OC(C)(C)C)c1nnc(SCC(N)=O)o1	-	-	-	-
CCOc1ccccc1N1CSC2=C(C#N)C(c3c(OC)ccc4ccccc34)CC(=O)N2C1 (stereo not given)	-	-	37	-
CCOc1ccc(NC(=S)Nc2ccccc2C2(C)CC2)cc1	-	-	-	-
COc1cccc(C(=O)NC(=S)Nc2ccccc2N2CCCC2)c1	23	-	-	-
COc1ccc(Br)cc1CNC(=O)CCNC(=O)Cn1ccc2ccccc2c1=O	-	-	-	-
CC(NC(=O)Cn1nc(C(F)(F)F)c2c1CCC2)c1ccccc1 (stereo not given)	17	-	-	-
Cc1c(CC(=O)N[C@@H](C)C(=O)O)c(=O)oc2c(C)c3occ(-c4ccccc4)c3cc12	.	-	-	10
N/C(CS(=O)(=O)c1ccccn1)=N\OC(=O)c1ccc(Cl)cc1	-	-	-	-
CCCS(=O)(=O)Nc1cccc(-c2ccc3nnc(C)n3n2)c1	-	-	-	-
COc1cc(/C=C(\C#N)C(=O)N2CCCCC2)ccc1O	-	-	-	-
COc1cc([N+](=O)[O-])ccc1NC(=O)NCc1ccccn1	-	-	-	-
Cc1c(C)c2c(OCC(=O)N3CCC(O)CC3)cc3c(c2oc1=O)CCC(C)(C)O3	-	-	-	-
O=C(/C=C/c1ccc(O)c(O)c1)OC(Cc1ccc(O)c(O)c1)C(=O)O (stereo not given)	-	-	88.8	-
N#Cc1cccc2c1-c1ccccc1/C2=N/NC(N)=O	-	-	-	10
Cc1ccc(C(=O)CNc2cc(C)ccc2C)cc1	-	-	-	-
Cc1ccc(Nc2ncnc(N)n2)cc1C	-	-	-	-
Cc1ccc(SCC(=O)N2N=CCC2c2ccccc2)cc1 (stereo not given)	-	-	-	-
O=C(Nc1cc(Cl)ccc1-n1cncn1)c1cc(S(=O)(=O)N2CCOCC2)ccc1F	-	-	-	-
CCCCn1c(=O)[nH]c(=O)c2c1nc(CN(C)Cc1cccc(OC)c1OC)n2CCC	.	-	-	-
COCCCn1c(-c2ccc(Cl)cc2)n[nH]c1=S	-	-	-	-
O=C(c1cc2ccccc2o1)N1CCN=C1SCc1cccnc1	-	-	-	9.4
O=C(NNC(=O)c1ccc(Br)s1)NC1CCCCC1	.	-	28.4	-
c1ccc(-c2noc(-c3ccco3)n2)nc1	-	-	-	-
O=C(NNc1ccc(F)cc1)c1c(F)cccc1Cl	-	-	30	-
Cc1ccc(C2CC(c3cccs3)=NN2C(=O)CCl)cc1 (stereo not given)	52	-	-	-
SMILES	CTSL1 counter	IMP-1 inh	M18AAP inhibitor	VIM-2 inh
COC(=O)/C=C1/N/C(=N\c2nc(C)cc(C)n2)N(c2ccc(Cl)cc2)C1=O	-	-	-	-
O=C1CN(C(=O)CNCc2ccccc2Cl)c2ccccc2N1	-	-	-	-
COc1ccccc1N1CCN(S(=O)(=O)c2cc3[nH]c(=O)c(=O)[nH]c3cc2C)CC1	-	4.5	-	-
Fc1ccc(Br)cc1C1C=C(c2ccc(Br)s2)Nc2ncnn21 (stereo not given)	-	-	39	-
Cc1ccc(NC(=O)Nc2nc(-c3ccc(C)s3)cs2)cc1	-	-	28.1	-
C/C(=N\Nc1c(Cl)c(Cl)nc(C(=O)O)c1Cl)c1ccc(O)cc1	-	-	31	-
CSCCC(NC(=O)c1ccccc1Br)C(=O)N1CCCC(C(F)(F)F)C1 (stereo not given)	-	-	-	-
S=c1[nH]nc(-c2ccc(Cl)cc2)n1CCCN1CCOCC1	-	-	-	8.4
O=C1c2cccc3cccc(c23)C(=O)N1c1ccc2ncccc2c1	-	9.3	-	-
CCOC(=O)Cn1nnnc1C(C(C)C)N(Cc1cccs1)Cc1cc2cc(C)ccc2[nH]c1=O (stereo not given)	-	-	31	-
Cc1ccc(S(=O)(=O)N(C)c2nc3ccccc3[nH]c2=S)cc1	-	8.7	-	-
COCCCNC(=O)c1ccc2c3c(onc13)-c1ccccc1C2=O	21.7	-	-	-
C=C(C)COc1ccc2c(C)c(CCC(=O)NC3CC3)c(=O)oc2c1	-	-	-	-
Cc1c(CCC(=O)O)c(=O)oc2c(C)c3occ(-c4ccc(Br)cc4)c3cc12	.	24	-	-
Cc1[nH]n(-c2ccc([N+](=O)[O-])cc2)c(=O)c1/C=N/N1CCOCC1	-	-	-	-
